ChEMBL document CHEMBL1641563, “Synthesis and antihyperglycemic activity of phenolic C-glycosides” (2011)

Legend:
Type in all cases: functional
Rattus norvegicus [1] = assay: Antihyperglycemic activity against streptozotocin-induced Sprague-Dawley albino rat diabetic model assessed as area under the 0 to 5 hrs blood glucose response curve (0-5 hrs AUC) at 25 mg/kg, po after 48 hrs by glucometer
Procedure, shortened: (§1)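 Male Sprague–Dawley rats, fasted overnight, received STZ 60 mg/kg ip in 0.1 M citrate pH 4.5. Rats with glucose 140–270 mg/dl at 48 h were used, n = 5 per group. Compound was given at 25 mg/kg orally in 1.0% gum acacia, with vehicle controls, and a sucrose load of 2.5 g/kg followed 30 min later. Glucose was read by glucometer at 1–6 h and 24 h. Percent activity came from AUC versus control, with Dunnett's test.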

Rattus norvegicus [2] = assay: Antihyperglycemic activity against streptozotocin-induced Sprague-Dawley albino rat diabetic model assessed as area under the 0 to 24 hrs blood glucose response curve (0-24 hrs AUC) at 25 mg/kg, po after 48 hrs by glucometer; procedure, shortened: as §1
L6 = assay: Antihyperglycemic activity against rat L6 cells assessed as increase in glucose uptake by liquid scintillation counting; set-up: concentration or dose not given beside the values
Procedure, shortened: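 L6 myoblasts were grown in DMEM with 10% FBS, then differentiated into myotubes for 7–8 days in 2% FBS. Myotubes were treated with compound at 10 or 50 µM for 18 h and washed in Krebs–Ringer HEPES. Uptake of 2-deoxy-[3H]-D-glucose (3 µCi, plus 20 µM unlabelled) was measured over 15 min. Non-specific uptake was taken with 10 µM cytochalasin B. Counts (cpm/well) were compared with controls.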

Rattus norvegicus [3] = assay: Antihyperglycemic activity against streptozotocin-induced Sprague-Dawley albino rat diabetic model assessed as reduction in blood glucose at 25 mg/kg, po after 24 hrs; set-up: scale not given: the % may be the effect or the level left; procedure, shortened: as §1

Row | Structure (SMILES) | Activity (Rattus norvegicus [1]) | Activity (Rattus norvegicus [2]) | Activity (L6) | Activity (Rattus norvegicus [3])
1 | OC[C@H]1O[C@@H](c2c(O)cccc2O)[C@H](O)[C@@H](O)[C@@H]1O | 12.7% | 22.3% | – | –
2 | O=c1cc(-c2ccc(O)c(O)c2)oc2c([C@@H]3O[C@H](CO)[C@@H](O)[C@H](O)[C@H]3O)c(O)ccc12 | 14.3% | 16.1% | – | –
3 | OC[C@H]1O[C@@H](c2c(O)ccc3cc(Cc4ccc(O)cc4)oc23)[C@H](O)[C@@H](O)[C@@H]1O | 9.78% | 11.2% | – | –
4 | O=C1c2ccc(O)c([C@@H]3O[C@H](CO)[C@@H](O)[C@H](O)[C@H]3O)c2OC1(O)Cc1ccc(O)cc1 (stereo not given in full) | 1.99% | 7.9% | – | –
5 | O=C(CC(O)c1ccc(O)c(O)c1)c1ccc(O)c([C@@H]2O[C@H](CO)[C@@H](O)[C@H](O)[C@H]2O)c1O (stereo not given in full) | 20% | 19.5% | – | –
6 | O=C1Oc2c(ccc(O)c2[C@@H]2O[C@H](CO)[C@@H](O)[C@H](O)[C@H]2O)/C1=C\c1ccc(O)cc1 | 17.2% | 29% | 16% | –
7 | O=C1c2c(cc(O)c([C@@H]3O[C@H](CO)[C@@H](O)[C@H](O)[C@H]3O)c2O)OC(c2ccc(O)c(O)c2)C1O (stereo not given in full) | 17.6% | 12.8% | 10.2% | –
8 | O=C1CC(c2ccc(O)cc2)Oc2cc(O)c([C@@H]3O[C@H](CO)[C@@H](O)[C@H](O)[C@H]3O)c(O)c21 (stereo not given in full) | 8.41% | 15.1% | 12.2% | –
9 | O=C1c2c(cc(O)c([C@@H]3O[C@H](CO)[C@@H](O)[C@H](O)[C@H]3O)c2O)OC(c2ccc(O)cc2)C1O (stereo not given in full) | 23.8% | 23.8% | – | 23.8%
10 | COC(=O)c1c(O)c([C@@H]2O[C@H](CO)[C@@H](O)[C@H](O)[C@H]2O)c(O)c([C@@H]2O[C@H](CO)[C@@H](O)[C@H](O)[C@H]2O)c1O | 11.5% | 7.78% | 10.8% | –
11 | CC(=O)c1c(O)cc(O)c([C@@H]2O[C@H](CO)[C@@H](O)[C@H](O)[C@H]2O)c1O | 18% | 20.9% | 15.3% | –
12 | O=C(CCc1ccccc1)c1c(O)cc(O)c([C@@H]2O[C@H](CO)[C@@H](O)[C@H](O)[C@H]2O)c1O | 22.3% | 26.5% | 11.6% | 26.5%
13 | COc1cc(OC)c([C@@H]2O[C@H](CO)[C@@H](O)[C@H](O)[C@H]2O)c(OC)c1C(=O)/C=C/c1ccc(C(C)C)cc1 | 34.9% | 33.6% | – | 33.6%
14 | O=c1c(O)c(-c2ccc(O)cc2)oc2cc(O)c([C@@H]3O[C@H](CO)[C@@H](O)[C@H](O)[C@H]3O)c(O)c12 | 16.7% | 23.5% | 12.2% | –
15 | COC(=O)c1c(O)cc(O)c([C@@H]2O[C@H](CO)[C@@H](O)[C@H](O)[C@H]2O)c1O | 7.27% | 2.9% | – | –
16 | O=c1c(O)c(-c2ccc(O)c(O)c2)oc2cc(O)c([C@@H]3O[C@H](CO)[C@@H](O)[C@H](O)[C@H]3O)c(O)c12 | 15.6% | 8.56% | – | –
17 | CN(C)C(=N)NC(=N)N [METFORMIN] | 27.2% | 24.1% | 19.4% | –
